Reference: ChEMBL document CHEMBL2321752, “A potent and highly efficacious Bcl-2/Bcl-xL inhibitor” (J Med Chem, 2013)
Active and inactive are the calls of the source. The rule behind the calls is not given here.

How the values were obtained:
[1] = biological target: Bcl-2-like protein 1 (Homo sapiens, UniProt Q07817); assay: Binding affinity to BCL-XL (unknown origin) after 2 hrs by fluorescence polarization assay
Method in brief: (§1)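 Competitive FP binding assay. Preformed protein/fluorescent probe complexes were used at 1.5/1 nM for Bcl-2, 10/2 nM for Bcl-xL and 20/2 nM for Mcl-1. These were mixed with serially diluted inhibitor and shaken gently for 2 h at room temperature before millipolarization was read. IC50 came from nonlinear regression, and Ki was calculated from IC50.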

[2] = system: NCI-H1417; assay: Cytotoxicity against human NCI-H1417 cells assessed as growth inhibition after 4 days by WST assay; format: functional, cell-based; conditions: NCI-H1417, 96 h
Method in brief: (§2)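 Human small-cell lung cancer line from ATCC, kept in RPMI-1640 with 10% FBS. Cells were exposed to serial compound concentrations for 4 days. WST-8 dye was then added for a further 1–2 h and absorbance read at 450 nm. IC50 was derived from absorbance of treated versus untreated cells. At least three independent experiments per cell line; standard deviation reported.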

[3] = biological target: Induced myeloid leukemia cell differentiation protein Mcl-1 (Homo sapiens, UniProt Q07820); assay: Binding affinity to MCL1 (unknown origin) after 2 hrs by fluorescence polarization assay; method in brief: as §1
[4] = system: NCI-H187; assay: Cytotoxicity against human NCI-H187 cells assessed as growth inhibition after 4 days by WST assay; format: functional, cell-based; conditions: NCI-H187, 96 h; method in brief: as §2
[5] = system: Mus musculus; assay: Toxicity in SCID mouse assessed as weight loss at 15 mg/kg, iv administered 5 days per week for 2 weeks relative to control; format: organism-based; design: dose 15 mg/kg, route intravenous; conditions: in vivo
Method in brief: (§3)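 Tolerability run in non-tumor-bearing SCID mice. Compound given intravenously at 15 or 25 mg/kg, daily, 5 days a week for 2 weeks. Weight loss and other signs of toxicity were followed during and after treatment, and the maximum tolerated dose was set from weight loss.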

[6] = system: Mus musculus; assay: Toxicity in SCID mouse 15 mg/kg, iv administered 5 days per week for 2 weeks; format: organism-based; design: dose 15 mg/kg, route intravenous; conditions: in vivo; method in brief: as §3
[7] = Antitumor activity against human NCI-H146 cells xenografted in SCID mouse assessed as tumor volume at 15 mg/kg, iv administered 5 days per week for 2 weeks measured on day 117 (reference value: 130 mm'3); format: functional
Method in brief: (§4)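 H146 cells (5×10^6, with Matrigel) implanted subcutaneously on the dorsal side of SCID mice, one tumor per mouse. Mice with tumors of 100–150 mm³ were randomized into groups of 8, mean volume 126 mm³. Vehicle or compound given intravenously at 15 mg/kg, daily, 5 days/week for 2 weeks. Tumor volume was followed over time.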

[8] = system: Mus musculus; assay: Toxicity in SCID mouse xenografted with human NCI-H146 cells 15 mg/kg, iv administered 5 days per week for 2 weeks; format: organism-based; design: dose 15 mg/kg, route intravenous; conditions: in vivo
Method in brief: (§5)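 SCID mice carried subcutaneous H146 xenografts, 8 per group, starting mean tumor volume 126 mm³. Dosing was intravenous at 15 mg/kg, daily, 5 days/week for 2 weeks. Body weight and other signs of toxicity were monitored during and after treatment.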

[9] = system: NCI-H1963; assay: Cytotoxicity against human NCI-H1963 cells assessed as growth inhibition after 4 days by WST assay; format: functional, cell-based; conditions: NCI-H1963, 96 h; method in brief: as §2
[10] = system: NCI-H146; assay: Induction of apoptosis in human NCI-H146 cells xenografted in SCID mouse assessed as increase in PARP cleavage at 15 mg/kg, iv after 3 to 6 hrs by Western blotting analysis; format: functional, organism-based; design: dose 15 mg/kg
Method in brief: (§6)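 SCID mice bearing subcutaneous H146 xenografts of about 100 mm³ got a single intravenous dose of 15 mg/kg or vehicle. Tumors were harvested at 3, 6 or 24 h. Western blot then measured total and cleaved PARP and caspase-3.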

[11] = system: NCI-H146; assay: Antitumor activity against human NCI-H146 cells xenografted in SCID mouse assessed as tumor regression at 15 mg/kg, iv administered 5 days per week for 2 weeks measured on day 62; format: functional, organism-based; design: dose 15 mg/kg; method in brief: as §4
[12] = system: NCI-H146; assay: Antitumor activity against human NCI-H146 cells xenografted in SCID mouse assessed as tumor regression at 15 mg/kg, iv administered 5 days per week for 2 weeks; format: functional, organism-based; design: dose 15 mg/kg; method in brief: as §4
[13] = system: NCI-H146; assay: Induction of apoptosis in human NCI-H146 cells xenografted in SCID mouse assessed as increase in caspase-3 cleavage at 15 mg/kg, iv after 3 to 6 hrs by Western blotting analysis; format: functional, organism-based; design: dose 15 mg/kg; method in brief: as §6
[14] = Toxicity in iv dosed SCID mouse assessed as weight loss administered 5 days per week for 2 weeks; format: organism-based; conditions: in vivo
Method in brief: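 Maximum tolerated dose study in SCID mice. Compound was given intravenously at 15 or 25 mg/kg, daily, 5 days a week for 2 weeks. Body weight loss and other signs of toxicity were monitored during and after treatment.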

[15] = system: Mus musculus; assay: Toxicity in SCID mouse assessed as weight loss at 25 mg/kg, iv administered 5 days per week for 2 weeks relative to control; format: organism-based; design: dose 25 mg/kg, route intravenous; conditions: in vivo; method in brief: as §3
[16] = biological target: Apoptosis regulator Bcl-2 (Homo sapiens, UniProt P10415); assay: Binding affinity to BCL2 (unknown origin) after 2 hrs by fluorescence polarization assay; method in brief: as §1
[17] = Cytotoxicity against human NCI-H146 cells assessed as growth inhibition after 4 days by WST assay; format: functional, cell-based; conditions: NCI-H146, 96 h
[18] = system: Mus musculus; assay: Toxicity in SCID mouse xenografted with human NCI-H146 cells assessed as weight loss at 15 mg/kg, iv administered 5 days per week for 2 weeks; format: organism-based; design: dose 15 mg/kg, route intravenous; conditions: in vivo; method in brief: as §5

Sequence of Apoptosis regulator Bcl-2 (P10415 whole entry): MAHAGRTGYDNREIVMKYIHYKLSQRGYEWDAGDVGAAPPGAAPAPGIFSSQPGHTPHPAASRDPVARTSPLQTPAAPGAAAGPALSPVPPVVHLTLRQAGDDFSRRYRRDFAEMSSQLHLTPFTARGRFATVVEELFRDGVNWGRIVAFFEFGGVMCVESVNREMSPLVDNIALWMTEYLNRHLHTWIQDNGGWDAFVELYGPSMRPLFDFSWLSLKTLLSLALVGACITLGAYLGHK
Sequence of Bcl-2-like protein 1 (Q07817 whole entry): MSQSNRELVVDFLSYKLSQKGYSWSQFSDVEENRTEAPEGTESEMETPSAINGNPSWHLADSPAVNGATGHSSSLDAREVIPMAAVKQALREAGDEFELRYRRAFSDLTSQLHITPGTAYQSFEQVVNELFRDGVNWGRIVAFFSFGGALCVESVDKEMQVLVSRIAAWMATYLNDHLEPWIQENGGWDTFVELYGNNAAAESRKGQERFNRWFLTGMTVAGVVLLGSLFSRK
Sequence of Induced myeloid leukemia cell differentiation protein Mcl-1 (Q07820 whole entry): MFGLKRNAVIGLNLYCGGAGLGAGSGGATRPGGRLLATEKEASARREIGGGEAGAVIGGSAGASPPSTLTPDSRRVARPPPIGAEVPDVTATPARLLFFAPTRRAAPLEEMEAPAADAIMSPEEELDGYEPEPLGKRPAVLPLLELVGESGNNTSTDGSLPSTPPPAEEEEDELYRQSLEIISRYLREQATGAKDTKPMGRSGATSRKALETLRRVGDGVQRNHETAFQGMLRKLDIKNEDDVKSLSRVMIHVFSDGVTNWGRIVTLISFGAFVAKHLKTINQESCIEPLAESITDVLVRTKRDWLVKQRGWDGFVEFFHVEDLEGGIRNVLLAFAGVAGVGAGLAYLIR

## Cc1c(C(=O)NS(C)(=O)=O)c(-c2cccc(N3CCN(c4ccc(NS(=O)(=O)c5ccc(N[C@H](CCN(C)C)CSc6ccccc6)c([N+](=O)[O-])c5)cc4)CC3)c2)c(-c2ccc(Cl)cc2)n1C(C)C
[1]
  IC50: 6.9 nM
  Ki: < 1 nM
[2]
  IC50: 2.3 nM
[3]
  IC50: > 2000 nM
[4]
  IC50: 1.4 nM
[5]
  Activity: < 5%
[6]
  Activity: Non-toxic
[7]
  Activity: 47 mm3
[8]
  Activity: Non-toxic
[9]
  IC50: 1 nM
[10]
  Activity: Active
[11]
  Activity: Active
[12]
  Activity: Active
[13]
  Activity: Active
[14]
  MTD at 2 weeks: 15 mg/kg
[15]
  Activity: 10%
[16]
  IC50: 1.8 nM
  Ki: < 1 nM
[17]
  IC50: 1.3 nM
[18]
  Activity: Non-toxic
